Data taken from PMC7327769 (Asian Journal of Pharmaceutical Sciences, 2019).

Experiments:
[1] = Solubility testing of saquinavir in oils, surfactants, and co-surfactants; type: physicochemical; settings: 20 °C, 24 h
Outline: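 Excess test compound added to each neat excipient and stirred magnetically. Content quantified by HPLC with UV detection at 240 nm (retention 3.8 min). Expressed as mg/g, mean ± standard deviation.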

[2] = after oral administration to HIV-infected patients; cited from earlier work

Solubility of saquinavir ([1]; in Capryol 90 (oil)): 145 ± 12.6 mg/g
Solubility of saquinavir ([1]; in Cremophor® EL (surfactant)): 55 ± 5.0 mg/g
Solubility of saquinavir ([1]; in Labrafac® CM10 (oil)): 57 ± 4.2 mg/g
Solubility of saquinavir ([1]; in Labrasol® (surfactant)): 105 ± 5.0 mg/g
Solubility of saquinavir ([1]; in PEG 400 (co-surfactant)): 40 ± 3.4 mg/g
Solubility of saquinavir ([1]; in Propylene glycol (co-surfactant)): 228 ± 19.5 mg/g
Solubility of saquinavir ([1]; in Transcutol® HP (co-surfactant)): 158 ± 17.8 mg/g
Solubility of saquinavir ([1]; in Triglyceride (oil)): 1.9 ± 0.4 mg/g
Solubility of saquinavir ([1]; in Tween® 80 (surfactant)): 37 ± 4.3 mg/g
Solubility of saquinavir ([1]; in Water (aqueous phase)): 2.2 ± 0.3 mg/g
SMILES: CC(C)(C)NC(=O)[C@@H]1C[C@@H]2CCCC[C@@H]2CN1C[C@@H](O)[C@H](Cc1ccccc1)NC(=O)[C@H](CC(N)=O)NC(=O)c1ccc2ccccc2n1 [saquinavir, Saquinavir]
time of the highest saquinavir concentration in plasma [2]: 2 to 4 h
